The source of these data is ChEMBL document CHEMBL4706570, “Structure-activity relationship studies and bioactivity evaluation of 1,2,3-triazole containing analogues as a selective sphingosine kinase-2 inhibitors” (Eur J Med Chem, 2020).

Active and inactive are the calls of the source. The calls are words filed in the database; no cut-off is given here. Bounds are passed on as bounds.

Usually inhibition stands for the share of the control response that was lost under treatment. The IC50 is the concentration that inhibits the measured activity by half. By Ki is commonly meant the dissociation constant of the complex between target and ligand, obtained from inhibition or displacement.

Test [1] addresses T1, Sphingosine kinase 2 (Homo sapiens) (UniProt Q9NRA0).
T1 sequence (whole entry): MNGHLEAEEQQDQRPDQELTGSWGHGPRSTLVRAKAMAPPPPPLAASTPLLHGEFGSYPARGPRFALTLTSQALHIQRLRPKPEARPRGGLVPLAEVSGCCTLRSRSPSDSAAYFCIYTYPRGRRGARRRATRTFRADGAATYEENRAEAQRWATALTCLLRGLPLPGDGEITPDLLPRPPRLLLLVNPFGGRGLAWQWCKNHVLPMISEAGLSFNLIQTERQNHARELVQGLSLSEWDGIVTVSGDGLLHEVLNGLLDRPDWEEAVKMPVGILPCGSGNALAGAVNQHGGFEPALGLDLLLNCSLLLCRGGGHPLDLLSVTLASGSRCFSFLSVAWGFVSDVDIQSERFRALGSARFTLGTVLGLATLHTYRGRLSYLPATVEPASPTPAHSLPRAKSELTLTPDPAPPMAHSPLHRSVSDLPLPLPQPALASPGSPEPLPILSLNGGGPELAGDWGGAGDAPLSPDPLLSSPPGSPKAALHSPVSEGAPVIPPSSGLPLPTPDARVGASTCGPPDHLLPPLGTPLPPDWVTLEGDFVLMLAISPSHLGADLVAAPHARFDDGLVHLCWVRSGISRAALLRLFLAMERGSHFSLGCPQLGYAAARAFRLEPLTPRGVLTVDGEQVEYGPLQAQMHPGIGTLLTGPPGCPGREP
Briefly: Inhibition of recombinant human N-terminal His-tagged SphK2 (2 to 654 residues) expressed in baculovirus infected Sf21 cells at 125 uM using d-erythro-sphingosine as substrate incubated for 1 hr by ADP-Glo assay relative to control. In general terms: ADP-Glo first removes unused ATP, then detects ADP through luciferase.

For test [2], the system named is U-251. Briefly: Cytotoxicity against human U-251MG cells assessed as reduction in cell viability at 125 uM incubated for 24 hrs by Hoechst 33258 and PI staining based imaging analysis. Format: functional. Summed up:
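U-251 MG glioblastoma cells grown in RPMI-1640 with 10% FBS, 1 mM sodium pyruvate and 1x Pen-Strep at 37 °C, 5% CO2. Seeded at 3000 cells/well, left about 16 h, then medium replaced with fresh medium containing 125 µM compound for 24 h. Stained with Hoechst 33258 for total cells and propidium iodide for apoptotic cells. Triplicate, S.E. reported.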

In test [3] the target is T2, Sphingosine kinase 2 (Homo sapiens, UniProt Q9NRA0).
T2 sequence (Q9NRA0 whole entry): T1 sequence (whole entry)
Description: Inhibition of recombinant human N-terminal His-tagged SphK2 (2 to 654 residues) expressed in baculovirus infected Sf21 cells using d-erythro-sphingosine as substrate incubated for 1 hr by ADP-Glo assay.

Test [4] has as its target Sphingosine kinase 1 (Homo sapiens, UniProt Q9NYA1). Description: Inhibition of recombinant human Flag-tagged SphK1 transfected in HEK293 cells using d-erythro-sphingosine as substrate by [gamma32P]-ATP based assay.
The target of test [5] is T2, Sphingosine kinase 2. Briefly: Inhibition of recombinant human Flag-tagged SphK2 transfected in HEK293 cells using d-erythro-sphingosine as substrate by [gamma32P]-ATP based assay.

Sphingosine kinase 1, sequence (Q9NYA1 whole entry): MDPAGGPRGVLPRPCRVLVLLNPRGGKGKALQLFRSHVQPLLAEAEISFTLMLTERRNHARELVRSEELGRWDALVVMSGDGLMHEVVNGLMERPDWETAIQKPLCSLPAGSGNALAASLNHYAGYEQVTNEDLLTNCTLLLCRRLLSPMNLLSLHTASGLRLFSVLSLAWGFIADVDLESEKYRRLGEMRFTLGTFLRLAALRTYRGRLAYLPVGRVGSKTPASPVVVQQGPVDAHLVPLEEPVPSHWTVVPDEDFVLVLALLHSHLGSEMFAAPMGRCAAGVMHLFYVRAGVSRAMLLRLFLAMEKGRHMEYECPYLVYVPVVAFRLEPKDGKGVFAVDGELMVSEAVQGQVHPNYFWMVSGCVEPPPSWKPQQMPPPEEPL

Consider `N=C(N)N1CCC[C@H]1Cc1nc(-c2ccc(Cn3cc(-c4ccccc4)nn3)cc2)no1`, for which the inhibition in test [1] is over 50%. Also, in test [2], the inhibition result is “Active”.

Consider `N=C(N)N1CCC[C@H]1c1nc(-c2ccc(Cn3cc(-c4cccs4)nn3)cc2)no1`, for which the inhibition in test [1] was over 50%. Further, the IC50 in test [3] amounted to 687 nM.

For the molecule `N=C(N)N1CCC[C@H]1Cc1nc(-c2ccc(Nc3nc(-c4cccc(C(F)(F)F)c4)cs3)cc2)no1`, the inhibition in test [1] was over 50%. The IC50 in test [3] was determined as 280 nM.

In the case of `N=C(N)N1CCC[C@H]1c1nc(-c2ccc(Cn3cc(C4CC4)nn3)cc2)no1`, the inhibition in test [1] is over 50%. Moreover, in test [3], the IC50 is 248 nM.

For `N=C(N)C1(c2nc(-c3ccc(Cn4cc(-c5ccccc5)nn4)cc3)no2)CC1`, the inhibition in test [1] was over 50%. For the same molecule, the inhibition result in test [2] was “Active”.

Consider `N=C(N)N1CCC[C@H]1Cc1nc(-c2ccc(Cn3cc(-c4ccc(C(F)(F)F)cc4)nn3)cc2)no1`, for which, in test [2], the inhibition entry was “Active”.

As for `CCCCc1cn(Cc2ccc(-c3noc([C@@H]4CCCN4C(=N)N)n3)cc2)nn1`, in test [1], the inhibition was over 50%. For the same molecule, the IC50 in test [3] amounted to 254 nM.

As for `Cn1cc(-c2cn(Cc3ccc(-c4noc(C[C@@H]5CCCN5C(=N)N)n4)cc3)nn2)cn1`, the inhibition in test [1] is over 50%.

With `COc1ccc(-c2cn(Cc3ccc(-c4noc(C[C@@H]5CCCN5C(=N)N)n4)cc3)nn2)cc1`, in test [1], the inhibition was over 50%. Moreover, the inhibition result in test [2] is “Active”.

Regarding `N=C(N)C1(c2nc(-c3ccc(Cn4cc(C5CC5)nn4)cc3)no2)CC1`, the inhibition in test [1] is over 50%.

For `N=C(N)N1CCC[C@H]1c1nc(-c2ccc(Cn3cc(-c4ccc(C(F)(F)F)cc4)nn3)cc2)no1`, in test [1], the inhibition was over 50%. Moreover, in test [3], the IC50 was 359 nM. Moreover, the inhibition entry in test [2] was “Active”.

As to `N=C(N)N1CCC[C@H]1Cc1nc(-c2ccc(Cn3cc(-c4ccccn4)nn3)cc2)no1`, the inhibition in test [1] is over 50%.

As for `Cc1ccc(S(=O)(=O)Nc2cccc(/C=N/c3ccccc3NS(=O)(=O)c3ccc(C)cc3)c2)cc1`, the Ki in test [4] was found to be 27000 nM; in test [5], 6900 nM.

As for `N=C(N)N1CCC[C@H]1c1nc(-c2ccc(Cn3cc(-c4ccc(F)cc4)nn3)cc2)no1`, the inhibition in test [1] was over 50%. The IC50 in test [3] worked out at 391 nM.

Take `COc1ccc(-c2cn(Cc3ccc(-c4noc([C@@H]5CCCN5C(=N)N)n4)cc3)nn2)cc1`: in test [1], the inhibition is over 50%. For the same molecule, in test [3], the IC50 is 266 nM. The inhibition result in test [2] was “Active”.

Take `N=C(N)N1CCC[C@H]1c1nc(-c2ccc(Cn3cc(-c4ccccc4)nn3)cc2)no1`: the inhibition in test [1] was over 50%.

As for `N=C(N)N1CCC[C@H]1c1nc(-c2ccc(Cn3cc(-c4ccccn4)nn3)cc2)no1`, the inhibition in test [1] was over 50%.

As for `Cn1cc(-c2cn(Cc3ccc(-c4noc(C5(C(=N)N)CC5)n4)cc3)nn2)cn1`, the inhibition in test [1] is over 50%. For the same molecule, the inhibition entry in test [2] is “Active”.

In the case of `O=C(NCc1ccncc1)C12CC3CC(C1)CC(c1ccc(Cl)cc1)(C3)C2` [ABC-294640], the inhibition at 125 µM in test [2] stood at 50%.
